Reference: ChEMBL document CHEMBL4818996, “N-substituted benzimidazole acrylonitriles as in vitro tubulin polymerization inhibitors: Synthesis, biological activity and computational analysis” (Eur J Med Chem, 2021)
Activity calls are given as the source filed them. The calls are words filed in the database; no cut-off is given here.

How the values were obtained:
HL-60 = experiment: cells; format: functional, cell-based; details: Homo sapiens, HL-60, 72 h
Z-138 = experiment: cells; format: functional, cell-based; details: Homo sapiens, Z-138, 72 h
HCT-116 = experiment: Antiproliferative activity against human HCT-116 cells assessed as inhibition of cell proliferation measured after 72 hrs by real time imaging analysis; format: functional, cell-based; details: HCT-116, 72 h
Summary of the method: (§1)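 Adherent cells seeded at 500–1500 per well and incubated overnight, then treated at seven concentrations from 100 to 6.4 x 10^-3 µM. Kept at 37°C for 72 h with real-time imaging every 3 h (one field per well, 10x). Growth quantified as percent confluence; IC50 calculated from area under the curve.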

CAPAN-1 = experiment: cells; format: functional, cell-based; details: Homo sapiens, CAPAN-1, 72 h
MM1.S = experiment: cells; format: functional, cell-based; details: Homo sapiens, 72 h
K562 = experiment: Antiproliferative activity against human K562 cells assessed as inhibition of cell proliferation measured after 72 hrs by real time imaging analysis; format: functional, cell-based; details: K562, 72 h
Summary of the method: (§2)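 Suspension cells seeded at 2500–5500 per well into wells already holding compound, seven concentrations from 100 to 6.4 x 10^-3 µM. Incubated at 37°C for 72 h with imaging every 3 h (one field per well, 10x). Growth taken as percent confluence; IC50 derived from area under the curve.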

[1] = Antiproliferative activity against human DND41 cells assessed as inhibition of cell proliferation measured after 72 hrs by real time imaging analysis; format: functional, cell-based; details: DND41, 72 h
Summary of the method: as §2

NCI-H460 = experiment: Antiproliferative activity against human NCI-H460 cells assessed as inhibition of cell proliferation measured after 72 hrs by real time imaging analysis; format: functional, cell-based; details: NCI-H460, 72 h
Summary of the method: as §1

TERT-RPE1 = experiment: cells; format: ADME, cell-based; details: Homo sapiens, RPE-1, 72 h
Tubulin (Sus scrofa) = experiment: Inhibition of porcine brain tubulin polymerization in presence of GTP at 30 uM measured every 60 secs for 1 hr by multiplate reader method
cells = format: ADME, cell-based; details: Homo sapiens, PBMC, 72 h
HEp-2 = experiment: Inhibition of alpha-tubulin polymerization in human HEp-2 cells assessed as disintegration of microtubule network at 0.3 to 30 uM measured after 3 hrs by DAPI staining based immunoflourescence method relative to vincristine; format: cell-based; details: dose 0.3-30 µM
Summary of the method: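 HEp-2 cells seeded at 15000 per well and incubated overnight, then exposed 3 h to compound or DMSO carrier. Fixed in 4% PFA and permeabilised. Stained with mouse anti-alpha-tubulin and Alexa Fluor 488 anti-mouse IgG, with DAPI nuclear counterstain. Imaged by confocal microscopy at 63x water immersion. Vincristine and docetaxel served as references.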

Structure (SMILES)	IC50 (HL-60)	IC50 (Z-138)	IC50 (HCT-116)	IC50 (CAPAN-1)	IC50 (MM1.S)	IC50 (K562)	IC50 (NCI-H460)	inhibition (Tubulin (Sus scrofa))	IC50 (cells)	IC50 [1]	IC50 (TERT-RPE1)	inhibition (HEp-2)
N#C/C(=C\c1cccnc1)c1nc2ccccc2n1-c1ccccc1	31.3 µM	30.2 µM	50.6 µM	44 µM	59.5 µM	> 100 µM	45.6 µM	–	–	60.5 µM	54.4 µM	–
Cn1c(/C(C#N)=C/c2cccnc2)nc2ccccc21	58.6 µM	> 100 µM	85.1 µM	57.1 µM	> 100 µM	> 100 µM	59.3 µM	–	–	> 100 µM	60.1 µM	–
CN[C@@H]1C[C@H]2O[C@@](C)([C@@H]1OC)n1c3ccccc3c3c4c(c5c6ccccc6n2c5c31)C(=O)NC4 [STAUROSPORINE]	–	–	0.0281 µM	–	–	0.0768 µM	–	–	–	0.016 µM	–	–
CN(C)c1ccc(/C=C(\C#N)c2nc3ccc(C#N)cc3n2-c2ccccc2)cc1	10.9 µM	17.4 µM	26.8 µM	3.1 µM	> 100 µM	> 100 µM	45.7 µM	–	–	55.8 µM	27.8 µM	–
CC(C)Cn1c(/C(C#N)=C/c2ccccc2)nc2ccccc21	29.1 µM	40.1 µM	42.4 µM	20.6 µM	66.7 µM	53.4 µM	26.1 µM	–	–	60 µM	44.9 µM	–
N#C/C(=C\c1ccc[nH]1)c1nc2ccccc2n1-c1ccccc1	42 µM	67.5 µM	49.4 µM	14.2 µM	> 100 µM	> 100 µM	27.4 µM	–	–	41.2 µM	32.4 µM	–
CC(=O)O[C@@]12CO[C@@H]1C[C@H](O)[C@@]1(C)C(=O)[C@H](O)C3=C(C)[C@@H](OC(=O)[C@H](O)[C@@H](NC(=O)OC(C)(C)C)c4ccccc4)C[C@@](O)([C@@H](OC(=O)c4ccccc4)[C@H]21)C3(C)C [DOCETAXEL ANHYDROUS]	0.0072 µM	0.0142 µM	0.0017 µM	0.0088 µM	0.0118 µM	0.0152 µM	0.0024 µM	–	–	0.0125 µM	0.0553 µM	–
CC(C)Cn1c(C(C#N)=Cc2ccc(N(C)C)cc2)nc2ccc(C#N)cc21	0.2 µM	0.4 µM	0.4 µM	0.2 µM	1.3 µM	1.4 µM	0.6 µM	Active	> 76 µM	0.3 µM	1.7 µM	Active
Cn1c(/C(C#N)=C/c2ccc(Br)cc2)nc2ccccc21	24.3 µM	30.7 µM	52.2 µM	20.5 µM	95.7 µM	57.6 µM	32.1 µM	–	–	41.3 µM	47.3 µM	–
N#C/C(=C\c1cnc2ccccc2c1)c1nc2ccccc2n1-c1ccccc1	15.3 µM	12.6 µM	12.4 µM	10 µM	62.4 µM	> 100 µM	13.6 µM	–	–	14.1 µM	12.2 µM	–

Further lines, with some results ahead:

IC50 (HL-60)	IC50 (Z-138)	IC50 (HCT-116)	IC50 (CAPAN-1)	IC50 (MM1.S)	IC50 (K562)	IC50 (NCI-H460)	inhibition (Tubulin (Sus scrofa))	IC50 (cells)	Structure (SMILES)	IC50 [1]	IC50 (TERT-RPE1)	inhibition (HEp-2)
> 100 µM	> 100 µM	> 100 µM	84.4 µM	> 100 µM	> 100 µM	67.9 µM	–	–	Cn1c(/C(C#N)=C/c2ccc[nH]2)nc2ccccc21	73.7 µM	> 100 µM	–
0.3 µM	0.4 µM	0.6 µM	0.3 µM	1.5 µM	2.1 µM	0.4 µM	Active	> 98.8 µM	CC(C)Cn1c(C(C#N)=Cc2ccc(N(C)C)cc2)nc2ccccc21	0.2 µM	4.3 µM	Active
13.5 µM	9.9 µM	29 µM	13.3 µM	71 µM	37 µM	12.1 µM	–	–	Cn1c(/C(C#N)=C/c2c[nH]c3ccccc23)nc2ccccc21	14.9 µM	27.3 µM	–
68.1 µM	96.5 µM	68.5 µM	55.9 µM	> 100 µM	> 100 µM	> 100 µM	–	–	CN(C)c1ccc(/C=C(\C#N)c2nc3ccc(C#N)cc3n2C)cc1	> 100 µM	80.9 µM	–
6.7 µM	12.1 µM	7.1 µM	5.1 µM	24.8 µM	13.6 µM	5.3 µM	–	–	N#C/C(=C\c1c[nH]c2ccccc12)c1nc2ccccc2n1-c1ccccc1	10.1 µM	12.9 µM	–
33.4 µM	45.4 µM	50.4 µM	30.3 µM	72.9 µM	> 100 µM	14.8 µM	–	–	CC(C)Cn1c(C(C#N)=Cc2ccc([N+](=O)[O-])cc2)nc2ccccc21	54.6 µM	53.8 µM	–
33 µM	45 µM	> 100 µM	66.9 µM	> 100 µM	> 100 µM	22.4 µM	–	–	Cn1c(/C(C#N)=C/c2cnc3ccccc3c2)nc2ccccc21	49.9 µM	39.4 µM	–
8.6 µM	11 µM	16 µM	12.9 µM	35.7 µM	39.3 µM	12 µM	–	–	N#C/C(=C\c1ccc(Br)cc1)c1nc2ccccc2n1-c1ccccc1	12.3 µM	22.8 µM	–
